Reference: ChEMBL document CHEMBL4038305, “Benzoxaborole Antimalarial Agents. Part 5. Lead Optimization of Novel Amide Pyrazinyloxy Benzoxaboroles and Identification of a Preclinical Candidate” (J Med Chem, 2017)
Active and inactive are the calls of the source. No cut-off for these calls is given here.

Legend:
[1] = system: Rattus norvegicus; assay: Genotoxicity in rat assessed as micronuclei in polychromatic erythrocyte cells in bone marrow at 500 to 2000 mg/kg administered via oral gavage measured after 24 to 48 hrs post dose by micronucleus assay; format: toxicity, organism-based; conditions: in vivo
[2] = system: Plasmodium falciparum; assay: Antimalarial activity against Plasmodium falciparum TM90C2A infected in human erythrocytes assessed as reduction in [3H]-hypoxanthine incorporation preincubated for 24 hrs followed by [3H]-hypoxanthine addition measured after 24 hrs by scintillation counting method; format: functional, cell-based
[3] = system: Escherichia coli; assay: Genotoxicity in Escherichia coli WP2uvrA assessed as number of revertants per plate at 1.5 ug/plate in absence of rat liver S9 fraction by Ames test (reference value: 45 +/- 9); format: toxicity
[4] = system: Salmonella typhimurium; assay: Genotoxicity in Salmonella typhimurium TA100 assessed as number of revertants per plate at 500 ug/plate in absence of rat liver S9 fraction by Ames test (reference value: 154 +/- 9); format: toxicity; conditions: salmonella enterica subsp. enterica serovar typhimurium
[5] = system: Plasmodium falciparum; assay: Antimalarial activity against intraerythrocytic stage of Plasmodium falciparum assessed as time required to clear 99.9% of initial parasite population at 30 times IC50 preincubated for 24 hrs followed by [3H]-hypoxanthine addition measured after 24 hrs by scintillation counting method; format: functional
Method in brief: (§1)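 In vitro P. falciparum parasite reduction ratio assay run at 10×, 30× and 100× IC50. Derived parameters: lag phase (time to maximal killing), PRR (parasites killed per life cycle) and PCT99.9% (time to clear 99.9% of the initial parasite population).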

[6] = system: Plasmodium falciparum; assay: Antimalarial activity against Plasmodium falciparum V1/S infected in human erythrocytes assessed as reduction in [3H]-hypoxanthine incorporation preincubated for 24 hrs followed by [3H]-hypoxanthine addition measured after 24 hrs by scintillation counting method; format: functional, cell-based
[7] = system: Salmonella typhimurium; assay: Genotoxicity in Salmonella typhimurium TA100 assessed as number of revertants per plate at 1.5 ug/plate in absence of rat liver S9 fraction by Ames test (reference value: 154 +/- 9); format: toxicity; conditions: salmonella enterica subsp. enterica serovar typhimurium
[8] = system: Salmonella typhimurium; assay: Genotoxicity in Salmonella typhimurium TA1537 assessed as number of revertants per plate at 5 ug/plate in presence of rat liver S9 fraction by Ames test (reference value: 11 +/- 4); format: toxicity; conditions: salmonella enterica subsp. enterica serovar typhimurium
[9] = system: Lymphocyte; assay: Genotoxicity in human lymphocytes assessed as replication index at 80 ug/mL after 28 hrs in absence of rat liver S9 fraction by micronucleus assay relative to control; format: toxicity, cell-based
Method in brief: (§2)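 Human lymphocytes exposed for 3 h with or without rat liver S9, or 28 h without S9, with 1% DMSO as vehicle control. Replication index = (binucleated + 2 × multinucleated cells)/total cells. Cytotoxicity (%) = 100 − (RI treated/RI vehicle) × 100.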

[10] = system: Rattus norvegicus; assay: Genotoxicity in rat assessed as change in polychromatic erythrocytes in bone marrow at 2000 mg/kg administered via oral gavage measured after 24 hrs post dose by micronucleus assay relative to control; format: toxicity, organism-based; conditions: in vivo
[11] = system: Salmonella typhimurium; assay: Genotoxicity in Salmonella typhimurium TA1537 assessed as number of revertants per plate at 50 ug/plate in absence of rat liver S9 fraction by Ames test (reference value: 19 +/- 9); format: toxicity; conditions: salmonella enterica subsp. enterica serovar typhimurium
[12] = system: Lymphocyte; assay: Genotoxicity in human lymphocytes assessed as replication index at 355.15 ug/mL after 3 hrs in presence of rat liver S9 fraction by micronucleus assay relative to control; format: toxicity, cell-based; conditions: s9, 3 h; method in brief: as §2
[13] = AUC in rat at 2000 mg/kg administered via oral gavage; format: ADME, organism-based; conditions: in vivo
[14] = system: Lymphocyte; assay: Genotoxicity in human lymphocytes assessed as increase in frequency of micronucleated cells at 160 ug/mL after 28 hrs in absence of rat liver S9 fraction by micronucleus assay (reference value: 0.74%); format: toxicity, cell-based
[15] = system: Salmonella typhimurium; assay: Genotoxicity in Salmonella typhimurium TA100 assessed as number of revertants per plate at 50 ug/plate in presence of rat liver S9 fraction by Ames test (reference value: 141 +/- 1); format: toxicity; conditions: salmonella enterica subsp. enterica serovar typhimurium
[16] = system: Salmonella typhimurium; assay: Genotoxicity in Salmonella typhimurium TA1535 assessed as number of revertants per plate at 5 ug/plate in absence of rat liver S9 fraction by Ames test (reference value: 10 +/- 3); format: toxicity; conditions: salmonella enterica subsp. enterica serovar typhimurium
[17] = system: Salmonella typhimurium; assay: Genotoxicity in Salmonella typhimurium TA1537 assessed as number of revertants per plate at 1.5 ug/plate in presence of rat liver S9 fraction by Ames test (reference value: 11 +/- 4); format: toxicity; conditions: salmonella enterica subsp. enterica serovar typhimurium
[18] = system: Escherichia coli; assay: Genotoxicity in Escherichia coli WP2uvrA assessed as number of revertants per plate at 50 ug/plate in presence of rat liver S9 fraction by Ames test (reference value: 42 +/- 6); format: toxicity
[19] = system: Salmonella typhimurium; assay: Genotoxicity in Salmonella typhimurium TA1535 assessed as number of revertants per plate at 150 ug/plate in absence of rat liver S9 fraction by Ames test (reference value: 10 +/- 3); format: toxicity; conditions: salmonella enterica subsp. enterica serovar typhimurium
[20] = system: Plasmodium falciparum; assay: Antimalarial activity against Plasmodium falciparum 3D7 0087/N9 infected in NOD/SCID IL2R gamma null mouse assessed as decrease in parasitemia at 0.3 to 75 mg/kg up to 7 days post infection; format: functional, organism-based
Method in brief: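 Human-erythrocyte-engrafted NODscidIL2Rγnull mice carrying P. falciparum Pf3D70087/N9 in peripheral blood; compound given orally once daily for four consecutive days.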

[21] = system: Plasmodium falciparum; assay: Antimalarial activity against intraerythrocytic stage of Plasmodium falciparum assessed as time required to clear 99.9% of initial parasite population at 10 times IC50 preincubated for 24 hrs followed by [3H]-hypoxanthine addition measured after 24 hrs by scintillation counting method; format: functional; method in brief: as §1
[22] = system: Lymphocyte; assay: Genotoxicity in human lymphocytes assessed as increase in frequency of micronucleated cells at 355.15 ug/mL after 3 hrs in presence of rat liver S9 fraction by micronucleus assay (reference value: 0.63%); format: toxicity, cell-based; conditions: s9, 3 h
[23] = system: Lymphocyte; assay: Genotoxicity in human lymphocytes assessed as increase in frequency of micronucleated cells at 80 ug/mL after 3 hrs in presence of rat liver S9 fraction by micronucleus assay (reference value: 0.63%); format: toxicity, cell-based; conditions: s9, 3 h
[24] = system: Plasmodium falciparum; assay: Antimalarial activity against Plasmodium falciparum 7G8 infected in human erythrocytes assessed as reduction in [3H]-hypoxanthine incorporation preincubated for 24 hrs followed by [3H]-hypoxanthine addition measured after 24 hrs by scintillation counting method; format: functional, cell-based
[25] = system: Plasmodium berghei; assay: Antimalarial activity against Plasmodium berghei infected in Swiss Webster mouse assessed as mouse survival rate at 1 mg/kg administered once daily via oral gavage for 4 consecutive days beginning 1 hr after infection measured on day 4 post infection relative to control; format: functional
Method in brief: (§3)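 Mice given an intraperitoneal injection of P. berghei-infected erythrocytes taken from a previously infected animal. Oral dosing once daily for 4 consecutive days, starting 1 h after infection. Vehicle: polyethylene glycol 300/propylene glycol/water (weight ratio 55/25/20). Percent survival recorded daily from day 4 to day 20. Chloroquine 30 mg/kg and vehicle-only groups served as controls.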

[26] = system: Plasmodium berghei; assay: Antimalarial activity against Plasmodium berghei infected in Swiss Webster mouse assessed as mouse survival rate at 0.3 mg/kg administered once daily via oral gavage for 4 consecutive days beginning 1 hr after infection measured on day 8 post infection relative to control; format: functional; method in brief: as §3

Compound: Cc1c(Oc2cnc(C(=O)NCCO)cn2)ccc2c1B(O)OC2
- Activity [1]: Non-Toxic

Compound: Cc1c(Oc2cnc(C(=O)N3CC(C)(O)C3)cn2)ccc2c1B(O)OC2
- IC50 [2]: 64 nM
- Activity [3]: 40
- Activity [4]: 155
- T99.9% [5]: 30 h
- IC50 [6]: 63 nM
- Activity [7]: 144
- Activity [8]: 22
- Activity [9]: 7%
- Activity [10]: -4%
- Activity [11]: 12
- Activity [12]: 7%
- AUC [13]: 742 µg·h/mL
- Activity [14]: 0.89%
- Activity [15]: 136
- Activity [16]: 8
- Activity [17]: 12
- Activity [18]: 44
- Activity [19]: 8
- Activity [20]: Active
- T99.9% [21]: 36 h
- Activity [22]: 0.73%
- Activity [23]: 0.74%
- IC50 [24]: 35 nM

Compound: Cc1c(Oc2cnc(C(=O)NC(C)CO)cn2)ccc2c1B(O)OC2 (stereo unspecified)
- survival at 1 mg/kg [25]: 100%
- survival at 0.3 mg/kg [26]: 0%
